Series [1] is described as follows: Half-life at 37 degree Celsius in aqueous solution at pH 7.4. The series is classed as ADME. Summed up: (§1)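 Carbamate hydrochloride salt (about 0.5 mg) taken up in buffer pre-warmed to 37 °C, final about 1 mM, and held at 37 °C. Samples were injected straight onto C-18 reverse-phase HPLC at intervals, or quenched in 1 N HCl first. Carbamate and 4-methoxyphenol were read at 220 nm. Half-life is the time to 50% conversion, fitted by first-order kinetics. Each value is the mean of at least two separate runs.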

A short description of series [2]: pKa of the compound. The series is classed as physicochemical.
A short description of series [3]: Half-life at 37 degree Centigrade, towards Murine plasma esterases at pH 7.4. Conditions: mouse. The series is classed as ADME. The essentials: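 Carbamate HCl salt dissolved in dilute H3PO4, then added to fresh murine plasma with pH 7.4 phosphate buffer (plasma:buffer 1.6:0.40) at 37 °C, final 5×10^-4 M. pH held at 7.4 by pH-stat. Aliquots taken at intervals were quenched in 7% HClO4 and centrifuged, and the supernatant was analysed.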

The nature of series [4]: Half-life at 37 degree Celsius in aqueous solution at pH 5.2. Type of series: ADME. The essentials: as §1
Series [5] in a line: Half-life at 37 degree Centigrade, in aqueous solution at pH 7.4. The series is classed as ADME. Summed up:
as §1

A short description of series [6]: Half-life at 37 degree Celsius in aqueous solution at pH 4.2. Type of series: ADME. Summed up: as §1
The nature of series [7]: Half-life at 37 degree Celsius in aqueous solution at pH 6.8. The series is classed as ADME. The essentials:
as §1

This is an account of results in ChEMBL document CHEMBL1124971, “Cyclization-activated prodrugs. Basic carbamates of 4-hydroxyanisole” (J Med Chem, 1990).

Regarding `CCNCCN(CC)C(=O)Oc1ccc(OC)cc1.Cl`, the half-life – broadly, the time in which the quantity being followed falls by half – in series [1] is 118 min.
As to `COc1ccc(OC(=O)NCCCN)cc1.Cl`, the half-life in series [1] is 910 min. For the same compound, the pKa (commonly the negative logarithm of the acid dissociation constant) in series [2] stood at 9.6.
Consider `CNCCN(C)C(=O)Oc1ccc(OC)cc1.Cl`, for which the half-life in series [3] was 56 min; in series [4] it was 2.41 days; in series [5], 36.3 min; in series [6], more than 15 days; in series [7] it was 140 min.
Regarding `COc1ccc(OC(=O)N(C)CCN(C)C)cc1.Cl`, the half-life in series [1] stood at 39.6 min.
`CNCCCN(C)C(=O)Oc1ccc(OC)cc1.Cl`: in series [1], the half-life stood at 942 min. Compared with the last compound, the half-life is about 24-fold higher.
In series [1], `CNCCNC(=O)Oc1ccc(OC)cc1.Cl` displayed a half-life of 335 min.
As to `COc1ccc(OC(=O)NCCN)cc1.Cl`, the half-life in series [1] is 724 min. In series [2], this compound registered a pKa of 8.65.
As to `CNCCOC(=O)Oc1ccc(OC)cc1.Cl`, the half-life in series [1] is less than 0.3 min.
Consider `COc1ccc(OC(=O)N(C)CCN)cc1.Cl`, for which the half-life in series [1] came to 304 min. The pKa in series [2] came out at 8.9.
